From ChEMBL document CHEMBL3124805, “Anti-allodynic effect of 2-(aminomethyl)adamantane-1-carboxylic acid in a rat model of neuropathic pain: a mechanism dependent on CaV2.2 channel inhibition” (Bioorg Med Chem, 2014)
Active and inactive are the calls of the source.

Key:
[1] = target: Voltage-dependent T-type calcium channel subunit alpha-1G (Homo sapiens) (UniProt O43497); experiment: Inhibition of human recombinant Cav3.1 expressed in HEK-293 cell assessed as current density at 500 uM after 3 hrs by whole cell patch clamp technique; type: cell-based; conditions: HEK293
In short: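 HEK-293 cells stably expressing CaV3.1a (no auxiliary subunits) were re-seeded on poly-L-lysine coverslips and recorded ~4 h later. Cells were incubated 3 h with 500 µM. Whole-cell current–voltage relationships were recorded at 22–24 °C, normalized to Cm; n = 5–6.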

[2] = system: Rattus norvegicus; experiment: Anti-allodynic activity in Sprague-Dawley rat spinal nerve ligation-induced neuropathic pain model assessed as tactile allodynia at 10 to 300 ug administered intrathecally measured after 4 hrs by von frey filament based paw withdrawal threshold method; type: functional, organism-based
In short: (§1)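 Rats 140–160 g, 12/12 h light/dark, food and water ad libitum. Spinal nerve ligation under ketamine/xylazine (45:12 mg/kg i.p.). An intrathecal PE-10 catheter was placed to the lumbar level via the atlantooccipital membrane, followed by 5 d recovery. Rats with motor impairment were excluded. Bolus doses of 10–300 µg/rat were given to allodynic rats, against vehicle. 50% paw withdrawal threshold to von Frey filaments after 30–40 min acclimation on mesh.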

[3] = system: HEK293; experiment: Inhibition of rabbit recombinant Cav2.2/rat recombinant Cavbeta3/Cavalpha2delta-1 expressed in HEK-293 cell assessed as hyperpolarizing shift in half-inactivation potential at 500 uM after 3 hrs by whole cell patch clamp technique; type: cell-based; conditions: in the assay text read “depolarizing” for “hyperpolarizing”
In short: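 Transiently transfected CaV2.2α1/β3/α2δ-1 HEK-293 cells were treated 3 h with 500 µM in culture medium. Whole-cell recording at 22–24 °C. 2 s prepulses of various amplitudes from Vh −80 mV, then test pulses to +20 mV. Steady-state inactivation was fitted with a Boltzmann equation to give V½ and slope; n = 4–6.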

[4] = target: Cav1.3/Cav beta3/Cav alpha2delta complex (Rattus norvegicus) (UniProt P54290+P27732+P54287); experiment: Inhibition of rat recombinant Cav1.3/Cavbeta3/Cavalpha2delta-1 expressed in HEK-293 cell assessed as decrease in current density at 500 uM after 3 hrs by whole-cell patch clamp technique; type: cell-based; conditions: HEK293
In short: (§2)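 Rat CaV1.3α1 (pcDNA6/His) was transiently co-transfected with β3, with or without α2δ-1, plus GFP into HEK-293 cells. Cells were incubated 3 h with 500 µM, then whole-cell Ba²⁺ current–voltage relationships were recorded at 22–24 °C, normalized to membrane capacitance. n = 9 with α2δ-1; n = 5–7 without.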

[5] = system: Rattus norvegicus; experiment: Anti-allodynic activity in Sprague-Dawley rat spinal nerve ligation-induced neuropathic pain model assessed as reversal of tactile allodynia at 10 to 300 ug administered intrathecally measured after 1 hr by von frey filament based paw withdrawal threshold method; type: functional, organism-based; in short: as §1
[6] = organism: Rattus norvegicus; experiment: Toxicity in Sprague-Dawley rat spinal nerve ligation-induced neuropathic pain model assessed as reduction of corneal and pinna reflexes at 10 to 300 ug, it; type: organism-based, Cornea; conditions: in vivo, icv_or_intrathecal
[7] = system: HEK293; experiment: Inhibition of rabbit recombinant Cav2.2/rat recombinant Cavbeta3/Cavalpha2delta-1 expressed in HEK-293 cell assessed as current density at 500 uM at holding potential of -80 mV after 1 to 2 hrs by whole-cell patch clamp technique; type: cell-based
In short: (§3)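 HEK-293 cells were transiently co-transfected (lipofection) with CaV subunit cDNAs plus a GFP plasmid. Cells were split at ~10% confluence 2 days later and GFP-positive cells recorded ~4 h after. Cells were preincubated 1–3 h in medium with 500 µM compound (water stock). Whole-cell Ba²⁺ currents were recorded at 22–24 °C with CsCl/EGTA/MgATP pipette solution, pH 7.1, P/4 leak subtraction, normalized to Cm, within 15 min of break-in. Pulses were 140 ms from Vh −80 mV. Student's t-test.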

[8] = system: HEK293; experiment: Inhibition of rabbit recombinant Cav2.2/rat recombinant Cavbeta3/Cavalpha2delta-1 expressed in HEK-293 cell assessed as decrease in current density at 500 uM at holding potential of -80 mV after 3 hrs by whole-cell patch clamp technique; type: cell-based; in short: as §3
[9] = organism: Rattus norvegicus; experiment: Toxicity in Sprague-Dawley rat spinal nerve ligation-induced neuropathic pain model assessed as reduction of stepping at 10 to 300 ug, it; type: organism-based; conditions: in vivo, icv_or_intrathecal
[10] = target: Cav1.3/Cav beta3 complex (Rattus norvegicus) (UniProt P27732+P54287); experiment: Inhibition of rat recombinant Cav1.3/Cavbeta3 expressed in HEK-293 cell assessed as current density at 500 uM after 3 hrs by whole-cell patch clamp technique; type: cell-based; conditions: HEK293; in short: as §2
[11] = system: HEK293; experiment: Inhibition of rabbit recombinant Cav2.2/rat recombinant Cavbeta3/Cavalpha2delta-1 expressed in HEK-293 cell assessed as inhibition of channel current at 500 uM by whole-cell patch clamp technique; type: cell-based; in short: as §3
[12] = system: Rattus norvegicus; experiment: Anti-allodynic activity in Sprague-Dawley rat spinal nerve ligation-induced neuropathic pain model assessed as reversal of tactile allodynia at 10 to 300 ug administered intrathecally measured after 2 hrs by von frey filament based paw withdrawal threshold method; type: functional, organism-based; in short: as §1
[13] = system: HEK293; experiment: Inhibition of rabbit recombinant Cav2.2/rat recombinant Cavbeta3 expressed in HEK-293 cell assessed as current density at 500 uM after 3 hrs by whole-cell patch clamp technique; type: cell-based; in short: as §3
[14] = system: HEK293; experiment: Inhibition of rabbit recombinant Cav2.2/rat recombinant Cavbeta3/Cavalpha2delta-1 expressed in HEK-293 cell assessed as decrease in inward current at 500 uM at voltages from -20 to +30 mV after 3 hrs by whole-cell patch clamp technique; type: cell-based; in short: as §3
[15] = organism: Rattus norvegicus; experiment: Toxicity in Sprague-Dawley rat spinal nerve ligation-induced neuropathic pain model assessed as reduction of righting at 10 to 300 ug, it; type: organism-based; conditions: in vivo, icv_or_intrathecal
[16] = system: HEK293; experiment: Inhibition of rabbit recombinant Cav2.2/rat recombinant Cavbeta3/Cavalpha2delta-1 expressed in HEK-293 cell assessed as decrease in whole cell Ba2+ current at 500 uM at holding potential of -80 mV up to 3 hrs by whole-cell patch clamp technique; type: cell-based; in short: as §3

Chain of Voltage-dependent T-type calcium channel subunit alpha-1G (Homo sapiens) (O43497 whole entry): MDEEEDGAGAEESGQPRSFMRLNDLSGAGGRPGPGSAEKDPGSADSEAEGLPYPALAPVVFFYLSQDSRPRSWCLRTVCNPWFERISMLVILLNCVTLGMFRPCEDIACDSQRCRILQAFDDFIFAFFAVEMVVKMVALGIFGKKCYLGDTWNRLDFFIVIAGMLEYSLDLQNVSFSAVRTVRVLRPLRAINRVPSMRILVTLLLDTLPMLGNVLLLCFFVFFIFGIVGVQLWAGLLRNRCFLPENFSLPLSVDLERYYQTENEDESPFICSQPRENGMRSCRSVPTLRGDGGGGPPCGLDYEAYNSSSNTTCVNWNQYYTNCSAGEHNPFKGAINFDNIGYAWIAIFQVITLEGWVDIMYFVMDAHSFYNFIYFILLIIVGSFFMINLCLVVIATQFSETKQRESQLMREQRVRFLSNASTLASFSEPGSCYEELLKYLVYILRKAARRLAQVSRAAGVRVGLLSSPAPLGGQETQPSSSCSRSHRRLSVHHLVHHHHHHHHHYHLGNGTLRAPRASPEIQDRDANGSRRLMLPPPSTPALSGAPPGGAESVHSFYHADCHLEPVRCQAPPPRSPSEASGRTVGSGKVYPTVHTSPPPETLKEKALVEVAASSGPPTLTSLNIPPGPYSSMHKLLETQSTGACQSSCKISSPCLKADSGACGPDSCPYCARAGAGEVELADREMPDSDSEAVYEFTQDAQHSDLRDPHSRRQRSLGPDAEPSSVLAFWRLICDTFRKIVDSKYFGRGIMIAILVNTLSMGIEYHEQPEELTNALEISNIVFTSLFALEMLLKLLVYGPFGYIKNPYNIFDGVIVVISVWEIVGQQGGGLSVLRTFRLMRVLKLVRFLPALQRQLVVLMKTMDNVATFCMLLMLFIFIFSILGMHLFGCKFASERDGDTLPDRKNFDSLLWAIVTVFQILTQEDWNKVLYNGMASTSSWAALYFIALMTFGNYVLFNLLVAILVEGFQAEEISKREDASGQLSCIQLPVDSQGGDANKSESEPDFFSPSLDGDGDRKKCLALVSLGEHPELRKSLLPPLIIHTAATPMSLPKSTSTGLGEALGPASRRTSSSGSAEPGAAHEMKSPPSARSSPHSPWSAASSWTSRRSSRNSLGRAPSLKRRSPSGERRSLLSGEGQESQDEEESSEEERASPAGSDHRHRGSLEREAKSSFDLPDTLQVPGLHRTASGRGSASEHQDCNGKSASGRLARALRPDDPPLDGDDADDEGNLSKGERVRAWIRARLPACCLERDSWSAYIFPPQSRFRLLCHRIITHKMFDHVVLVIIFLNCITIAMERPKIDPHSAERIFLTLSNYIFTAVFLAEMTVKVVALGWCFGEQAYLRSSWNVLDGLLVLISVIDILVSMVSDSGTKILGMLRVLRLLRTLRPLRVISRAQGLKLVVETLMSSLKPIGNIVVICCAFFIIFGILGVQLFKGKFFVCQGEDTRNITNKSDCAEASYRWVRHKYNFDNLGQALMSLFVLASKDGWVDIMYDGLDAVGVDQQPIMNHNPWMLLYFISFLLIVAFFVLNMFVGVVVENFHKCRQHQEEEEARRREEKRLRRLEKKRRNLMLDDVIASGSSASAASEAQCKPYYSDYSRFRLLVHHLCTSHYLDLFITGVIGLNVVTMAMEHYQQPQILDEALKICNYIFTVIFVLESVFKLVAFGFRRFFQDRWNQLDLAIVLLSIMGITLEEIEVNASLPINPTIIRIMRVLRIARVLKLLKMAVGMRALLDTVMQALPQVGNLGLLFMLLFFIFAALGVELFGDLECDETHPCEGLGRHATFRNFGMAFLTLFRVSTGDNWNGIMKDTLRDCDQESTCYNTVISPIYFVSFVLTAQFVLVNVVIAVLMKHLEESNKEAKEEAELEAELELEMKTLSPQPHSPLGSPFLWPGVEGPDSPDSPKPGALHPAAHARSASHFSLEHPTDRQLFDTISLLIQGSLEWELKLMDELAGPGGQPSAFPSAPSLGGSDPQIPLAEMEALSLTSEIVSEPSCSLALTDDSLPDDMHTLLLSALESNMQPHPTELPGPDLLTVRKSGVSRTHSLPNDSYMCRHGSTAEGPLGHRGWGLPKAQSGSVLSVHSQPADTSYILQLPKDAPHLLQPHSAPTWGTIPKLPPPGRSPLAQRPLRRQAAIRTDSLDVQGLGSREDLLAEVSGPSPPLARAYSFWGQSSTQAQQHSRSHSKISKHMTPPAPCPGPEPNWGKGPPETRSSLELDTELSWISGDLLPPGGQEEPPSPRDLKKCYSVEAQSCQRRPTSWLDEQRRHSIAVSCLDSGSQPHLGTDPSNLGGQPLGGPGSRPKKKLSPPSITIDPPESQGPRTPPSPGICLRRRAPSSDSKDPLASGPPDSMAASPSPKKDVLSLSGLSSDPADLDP

Compound: Cl.NCC1C2CC3CC(C2)CC1(C(=O)O)C3 (stereo unspecified)
- inhibition [1]: inactive
- Activity [2]: inactive
- inhibition [3]: Active
- inhibition [4]: Active
- Activity [5]: Active
- Activity [6]: Non-toxic
- inhibition [7]: inactive
- inhibition [8]: Active
- Activity [9]: Non-toxic
- inhibition [10]: inactive
- inhibition [11]: 30%
- Activity [12]: Active
- inhibition [13]: inactive
- inhibition [14]: Active
- Activity [15]: Non-toxic
- inhibition [16]: Active
